The array DNA melting data of Ke et al. (doi:10.1101/2024.01.08.574731)

Columns and labels:
[1] = folding enthalpy; higher = less favourable; fluorescence melt of hairpins on a sequencing array, two-state fit; conditions: sodium 0.088 M
Method in brief: (§1)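 Hairpins were imaged by Cy3 fluorescence on a sequenced MiSeq flow cell with annealed Cy3 and quencher oligos, in 50 mM Na-HEPES pH 8.0, 25 mM NaCl, in 2.5 °C steps up to 60 °C. Bootstrapped two-state fits of normalised signals gave melting temperature and folding enthalpy. Four replicates were combined by inverse variance, and fitted temperatures were raised by 9.35 °C to match UV melts.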

[2] = melting temperature; fluorescence melt of hairpins on a sequencing array, two-state fit, raised by 9.35 °C to match UV melts; conditions: sodium 0.088 M
Method in brief: as §1

| Sequence | folding enthalpy [1] [kcal/mol] | Tm [2] [°C] |
| --- | --- | --- |
| GCCAATCGAAAGATCGGC (((.(((....))).))) | -35.6 | 49.8 |
| GATCACCGGCGTGATC ((((((....)))))) | -37.7 | 54.7 |
| GTCCCCCGAAAGGGCGAC (((.(((....))).))) | -21.6 | 49.1 |
| GAGGTTGGAAACGACCTC (((((.(....).))))) | -34.4 | 51.3 |
| GATCACCGATGTGATC ((((((....)))))) | -30.1 | 54.6 |
| GCGAGAGGAAACCCTCGC (((((.(....).))))) | -27.8 | 54.1 |
| GCCACGCGAAAGCCAGGC (((..((....))..))) | -22.7 | 50.2 |
| GGTCCACCGAAAGGTACC (((..(((....)))))) | -11.9 | 29.2 |
| GATCCTTATCAGGATC ((((((....)))))) | -33.2 | 51 |
| GACCGAGGAAACTCGATC ((.((((....)))).)) | -21.1 | 40.7 |
| TGCTGGAAACAGCA (((((....))))) | -19.4 | 53.1 |
| GTGCCGCCGAAAGGCCAC (((..(((....)))))) | -9.13 | 60 |
| GGCTCCGAAAGGACTGCC ((((((....)))..))) | -19.1 | 47.6 |
| GCACGTACGAAAGTATGC (((..(((....)))))) | -16 | 31.3 |
| GCAGATCCGAAAGGATGC (((..(((....)))))) | -16.3 | 45.2 |
| GTGCCCGCGAAAGCGCAC (((..(((....)))))) | -13.5 | 45.5 |
| GCCTCGCGAAAGCGATGC ((.((((....)))).)) | -16.7 | 58.2 |
| GAACGGCCGAAAGGCTTC (((..(((....)))))) | -7.62 | 21.1 |
| GTCAGCTCGAAAGAGGAC (((..(((....)))))) | -17.7 | 33.4 |
| GTCCCCGAAAGGGAGAC ((((((....))).))) | -30 | 53.7 |
| GCGAAACGAAAGTTACGC (((.(((....))).))) | -40.1 | 58.6 |
| GTTTTTCGAAAGAATAAC (((.(((....))).))) | -28.1 | 34.7 |
| GCGGCTATCCGC ((((....)))) | -20.1 | 61.2 |
| GTCGAGCGAAAGCTGGAC (((.(((....))).))) | -28.9 | 56.1 |

| Sequence | folding enthalpy [1] [kcal/mol] | Tm [2] [°C] |
| --- | --- | --- |
| GTGCTCGAAAGAGTTCAC ((((((....)))..))) | -13.6 | 34.6 |
| TCCCGGAAACGGGA (((((....))))) | -19.7 | 60.7 |
| GTACGCGAAAGCGAATAC ((((((....)))..))) | -8.59 | 31.9 |
| GTGTGCGGAAACGTGCAC (((..((....))..))) | -38.2 | 52.9 |
| CCCCAGAAATGGGG (((((....))))) | -16 | 52.2 |
| GCTCATCGAAAGATCAGC (((.(((....))).))) | -29.6 | 34.7 |
| GCTTACGAAAGTAGTAGC ((((((....)))..))) | -27.9 | 34.8 |
| GTCCTCGAAAGAGAAGAC ((((((....)))..))) | -19.8 | 32.2 |
| GCGTCAGGAAACCGACAC (.(((.(....).))).) | -16 | 27.4 |
| GGCGACGAAAGTCCGGCC ((((((....)))..))) | -21.7 | 51.5 |
| GCTTCCACGAAAGTGAGC (((..(((....)))))) | -12.3 | 33.7 |
| GCCACATCGAAAGATGGC (((..(((....)))))) | -15.2 | 45.5 |
| GATCGGCGAAAGCCAATC (((.(((....))).))) | -17.1 | 43.7 |
| GGCAAGGGAAACCTTGTC (.(((((....))))).) | -31.7 | 50.6 |
| GCGTAACAACGC ((((....)))) | -27 | 52.9 |
| GCAGCTGGAAACGGCTGC (((((.(....).))))) | -46.1 | 60.2 |
| GCCTTGCGAAAGCACGGC (((.(((....))).))) | -49.4 | 57.8 |
| GATCTTTGAAAAGATC ((((((....)))))) | -29.4 | 42.2 |
| GGTTGAGGAAACTCGACC (((.(((....))).))) | -44.2 | 51.5 |
| GACTACGAAAGTATGTC ((((((....))).))) | -26.2 | 44.7 |
| GGTTAACGAAAGTTTACC (((.(((....))).))) | -33.3 | 45.2 |
| GCTTTCGAAAGAAATAGC ((((((....)))..))) | -20 | 36.8 |
| GGTTTCGGAAACGAAGTC (..((((....))))..) | -10.3 | 26.4 |
| GATCTGCTGCAGATC ((((((...)))))) | -41.4 | 50.4 |

| Sequence | folding enthalpy [1] [kcal/mol] | Tm [2] [°C] |
| --- | --- | --- |
| GATCCGCAGCCGGATC ((((((....)))))) | -40.7 | 55.9 |
| GAGCACGAAAGTGCCCTC ((((((....)))..))) | -9.48 | 44.3 |
| GGTGTCGGAAACGGCACC ((((.((....)).)))) | -46.5 | 64.7 |
| GTCATAGGAAACTGTGAC ((((.((....)).)))) | -32.1 | 46.4 |
| GCGTCAGGACGC ((((....)))) | -26 | 56.5 |
| GATCCGGATCGGATC ((((((...)))))) | -35.4 | 55.6 |
| GATCGACGCGTCGATC ((((((....)))))) | -52.3 | 68.2 |
| GCGTGCGAAAGCACCCGC ((((((....)))..))) | -10.1 | 43.7 |
| GTTTCCACGAAAGTGAAC (((..(((....)))))) | -8.62 | 27.2 |
| GATAATGGAAACATTACC (.(((((....))))).) | -9.26 | 22.6 |
| GCGTCGCTACGC ((((....)))) | -13.7 | 55.2 |
| GATCGGTAAACCGATC ((((((....)))))) | -40.7 | 56.2 |
| GATCACCTAGGTGATC ((((((....)))))) | -41.5 | 59.7 |
| GCAAGCGGAAACGCTCGC ((.((((....)))).)) | -22.6 | 52.7 |
| CGAGCGGAAACGCTTCG ((((((....))).))) | -15 | 50.6 |
| GATCAAAGATTTGATC ((((((....)))))) | -31.8 | 43.6 |
| GCCTAGCGAAAGCCGGGC (((..((....))..))) | -20.1 | 57.1 |
| GTTGGTGGAAACATCAGC (.((.((....)).)).) | -18.8 | 31.4 |
| GAACGCCGAAAGGCATTC (((.(((....))).))) | -17.8 | 43.3 |
| GCCGGGCGAAAGCCTTGC ((..(((....)))..)) | -12.4 | 40.2 |
| GTCAAGGCGAAAGCCGAC (((..(((....)))))) | -10.2 | 48.1 |
| GTTGAGGGAAACCTCGAC ((.((((....)))).)) | -29.5 | 49.8 |
| GTAGCCGAAAGGCAATAC ((((((....)))..))) | -9.85 | 31.2 |
| GCAATCGAAAGATTGC ((((((....)))))) | -42.2 | 64 |

| Sequence | folding enthalpy [1] [kcal/mol] | Tm [2] [°C] |
| --- | --- | --- |
| GATCCAACCTGGATC ((((((...)))))) | -31 | 50.4 |
| GCGAGCGAAAGCTTACGC ((((((....)))..))) | -20.6 | 50.7 |
| GGGTGTGGAAACACATCC ((.((((....)))).)) | -26.4 | 52.5 |
| GGTATGCGAAAGCAGACC (((.(((....))).))) | -35.3 | 65.1 |
| GCTCACGAAAGTGGGAGC ((((((....)))..))) | -20.1 | 49.9 |
| ACTTCGAAAGAAGT (((((....))))) | -20.8 | 50.8 |
| GATCGACCCTTCGATC ((((((....)))))) | -45.1 | 53.4 |
| GGTTACGGAAACGTAATC (.(((((....))))).) | -30.5 | 45.5 |
| GCGTAGGTACGC ((((....)))) | -20.3 | 52.8 |
| GATCTCCGCAGAGATC ((((((....)))))) | -34.6 | 57.8 |
| GATCCCGGCTGGGATC ((((((....)))))) | -32 | 60.4 |
| GGCTTCCCGAAAGGGGCC (((..(((....)))))) | -17.7 | 48.2 |
| GTATATGGAAACGTATAC (((((.(....).))))) | -24.4 | 35.2 |
| GCGCTCGAAAGAGTCGC ((((((....))).))) | -30.6 | 57.7 |
| GTGAGCGGAAACACTCAC (((((.(....).))))) | -43.7 | 47.7 |
| GTATCCGAAAGGAGCTAC ((((((....)))..))) | -12.6 | 31.8 |
| GCACGTGGAAACGTGTGC ((((..(....)..)))) | -24.8 | 58.5 |
| GGTTCTGGAAACAGAACC (((((((....))))))) | -46.5 | 60.8 |
| GACGACGAAAGTCGCGTC ((((((....)))..))) | -10.6 | 49.9 |
| GATCGTGACACGATC ((((((...)))))) | -40.4 | 59.9 |
| GTCACCGAAAGGTGGAC ((((((....))).))) | -14.1 | 54.2 |
